In publication PMC8233206 (The Journal of Biological Chemistry, 2021):
Read-outs that look alike come from different tables or passages of the source.

Columns and labels:
[1] = humans; 230 mM at 5 ml/s injection rate; cited from earlier work
[2] = mice; injection of 80 mM hyperpolarized solution; cited from earlier work
QGP1 cells = assay: Seahorse XF glycolysis stress assay, glucose-induced ECAR; type: cell-based, human
Outline: (§1)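 Seeded 48 h before in growth medium (1.5 × 10⁴ Panc03.27, MDA-MB-231, HPNE; 1.2 × 10⁴ Mia Paca-2; 2.0 × 10⁴ QGP1). MCT1/2 inhibitor 0.5 μM or DMSO added 4 h pre-assay. Medium: DMEM without NaHCO₃, 2 mM glutamine, 5 mM glucose, pH 7.4. Injected in order: 2 mM sodium pyruvate, 10 mM glucose, 2 μM oligomycin, 50 mM 2-DG. Glucose-induced/baseline ECAR ratio, normalized to Hoechst cell counts and 0 mM pyruvate; three experiments.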

Panc03.27 cells = assay: as above; type: cell-based, human
Outline: as §1

Mia Paca-2 cells = assay: as above; type: cell-based, human
Outline: as §1

MDA-MB-231 cells = assay: as above; type: cell-based, human
Outline: as §1

HPNE cells = assay: as above; type: cell-based, human
Outline: as §1

[3] = system: LDH in extracts from HPNE cells; assay: LDH enzyme kinetics in cell extracts; type: biochemical, human; conditions: HPNE cell extract
Outline: (§2)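 Cells washed in ice-cold PBS, lysed in ice-cold LDH assay lysis buffer, protein measured by Coomassie. Extract mixed with Tris/NaCl/NADH buffer and Tris/NaCl/pyruvate (0–30 mM). Plate shaken 30 s, then A340 read five times at 30-s intervals; initial velocities from NADH oxidation. Enzyme-free and pyruvate-free controls run. Vmax, Vpeak, apparent Km and Ki from biphasic curve fits. Triplicate, three independent experiments; mean ± SE.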

[4] = system: LDH in extracts from MDA-MB-231 cells; assay: LDH enzyme kinetics in cell extracts; type: biochemical, human; conditions: MDA-MB-231 cell extract
Outline: as §2

bovine heart LDH = bovine heart LDH (Bos taurus, UniProt Q5E9B1); assay: LDH coupled-enzyme kinetic assay; type: biochemical
Sequence of bovine heart LDH (Q5E9B1 2-334): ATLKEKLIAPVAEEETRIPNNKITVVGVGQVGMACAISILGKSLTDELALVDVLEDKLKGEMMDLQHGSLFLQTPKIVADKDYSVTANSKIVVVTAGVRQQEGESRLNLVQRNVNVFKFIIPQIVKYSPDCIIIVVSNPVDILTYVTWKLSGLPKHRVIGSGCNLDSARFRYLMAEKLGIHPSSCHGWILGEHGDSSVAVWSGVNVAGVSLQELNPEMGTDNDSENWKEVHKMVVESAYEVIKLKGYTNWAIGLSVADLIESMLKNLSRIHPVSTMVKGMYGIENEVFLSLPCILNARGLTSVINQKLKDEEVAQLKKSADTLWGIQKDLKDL

human recombinant LDHB = human recombinant LDHB (Homo sapiens, UniProt P07195); assay: LDH coupled-enzyme kinetic assay; type: biochemical
Sequence of human recombinant LDHB (P07195 whole entry): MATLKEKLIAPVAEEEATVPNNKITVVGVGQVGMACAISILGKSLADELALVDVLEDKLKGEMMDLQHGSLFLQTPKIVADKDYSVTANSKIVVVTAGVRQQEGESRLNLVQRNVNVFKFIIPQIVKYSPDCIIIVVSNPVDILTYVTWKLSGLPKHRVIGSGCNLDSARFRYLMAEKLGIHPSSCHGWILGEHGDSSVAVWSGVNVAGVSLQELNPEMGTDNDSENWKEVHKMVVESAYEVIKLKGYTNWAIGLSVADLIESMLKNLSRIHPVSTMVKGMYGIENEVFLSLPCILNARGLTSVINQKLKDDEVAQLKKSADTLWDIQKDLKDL

[5] = system: LDH in extracts from QGP1 cells; assay: LDH enzyme kinetics in cell extracts; type: biochemical, human; conditions: QGP1 cell extract
Outline: as §2

[6] = system: LDH in extracts from Mia Paca-2 cells; assay: LDH enzyme kinetics in cell extracts; type: biochemical, human; conditions: Mia Paca-2 cell extract
Outline: as §2

[7] = target: purified human recombinant LDHA (Homo sapiens, UniProt P00338); assay: LDH coupled-enzyme kinetic assay; type: biochemical
[8] = system: LDH in extracts from Panc03.27 cells; assay: LDH enzyme kinetics in cell extracts; type: biochemical, human; conditions: Panc03.27 cell extract
Outline: as §2

[9] = 0.5 μM AZD3965 pretreatment 4 h, 5 mM glucose, vs DMSO control
[10] = read-out: Ki (apparent, substrate inhibition)
[11] = LDH bovine heart, pyruvate 0–30 mM
[12] = 2 mM sodium pyruvate, medium with 5 mM glucose, DMSO control

## CC(=O)[13C](=O)O [[1-^13C]pyruvate]
[1]
  Blood pyruvate concentration: ≥ 2 mM
[2]
  Blood pyruvate concentration: ~8 mM

## Cc1[nH]nc(C(F)(F)F)c1Cc1sc2c(c1C(=O)N1C[C@](C)(O)CO1)c(=O)n(C)c(=O)n2C(C)C [AZD3965, reference compound]
QGP1 cells; [9]
  Effect on 2 mM pyruvate-induced inhibition of glucose-stimulated ECAR: blocked
Panc03.27 cells; [9]
  Effect on 2 mM pyruvate-induced inhibition of glucose-stimulated ECAR: blocked
Mia Paca-2 cells; [9]
  Effect on 2 mM pyruvate-induced inhibition of glucose-stimulated ECAR: blocked
MDA-MB-231 cells; [9]
  Effect on 2 mM pyruvate-induced inhibition of glucose-stimulated ECAR: no significant effects
HPNE cells; [9]
  Effect on 2 mM pyruvate-induced inhibition of glucose-stimulated ECAR: blocked

## CC(=O)C(=O)O [pyruvate]
[3]
  Vmaz (maximal initial velocity from activation curve fit): 2.71 ± 0.08 ΔAbs/s∗10^−3/μg protein
  Vpeak (peak initial velocity of the biphasic curve fit): 1.98 ΔAbs/s∗10^−3/μg protein
[3]; [10]
  Ki: 2.67 ± 0.2 mM
[3]; read-out: Km (apparent)
  Km: 90 ± 10 µM
[4]
  Vmaz (maximal initial velocity from activation curve fit): 2.98 ± 0.17 ΔAbs/s∗10^−3/μg protein
  Vpeak (peak initial velocity of the biphasic curve fit): 2.20 ΔAbs/s∗10^−3/μg protein
[4]; [10]
  Ki: 3.39 ± 0.5 mM
[4]; read-out: Km (apparent)
  Km: 100 ± 20 µM
Bovine heart LDH
  Ki: 1.75 ± 0.11 mM
Bovine heart LDH; [11]
  Vmaz (maximal initial velocity from activation curve fit): 3.23 ± 0.10 ΔAbs/s∗10^−3/μg protein
  Vpeak (peak initial velocity of the biphasic curve fit): 2.08 ΔAbs/s∗10^−3/μg protein
QGP1 cells; [12]
  Decrease of glucose-stimulated ECAR: > 30%
Panc03.27 cells; [12]
  Decrease of glucose-stimulated ECAR: > 30%
Human recombinant LDHB
  Ki: 2.88 ± 0.4 mM
Human recombinant LDHB; rLDHB, pyruvate 0–30 mM
  Vmaz (maximal initial velocity from activation curve fit): 1.00 ± 0.05 ΔAbs/s∗10^−3/μg protein
  Vpeak (peak initial velocity of the biphasic curve fit): 0.75 ΔAbs/s∗10^−3/μg protein
[5]
  Vmaz (maximal initial velocity from activation curve fit): 1.85 ± 0.05 ΔAbs/s∗10^−3/μg protein
  Vpeak (peak initial velocity of the biphasic curve fit): 1.42 ΔAbs/s∗10^−3/μg protein
[5]; [10]
  Ki: 3.42 ± 0.25 mM
[5]; read-out: Km (apparent)
  Km: 80 ± 10 µM
[6]
  Vmaz (maximal initial velocity from activation curve fit): 0.88 ± 0.03 ΔAbs/s∗10^−3/μg protein
  Vpeak (peak initial velocity of the biphasic curve fit): 0.66 ΔAbs/s∗10^−3/μg protein
[6]; [10]
  Ki: 4.26 ± 0.32 mM
[6]; read-out: Km (apparent)
  Km: 110 ± 10 µM
Mia Paca-2 cells; [12]
  Decrease of glucose-stimulated ECAR: > 30%
[7]
  Ki: 5.33 ± 0.49 mM
[7]; rLDHA, pyruvate 0–30 mM
  Vmaz (maximal initial velocity from activation curve fit): 1.00 ± 0.04 ΔAbs/s∗10^−3/μg protein
  Vpeak (peak initial velocity of the biphasic curve fit): 0.75 ΔAbs/s∗10^−3/μg protein
MDA-MB-231 cells; [12]
  Decrease of glucose-stimulated ECAR: > 30%
HPNE cells; [12]
  Decrease of glucose-stimulated ECAR: less than 10%
[8]
  Vmaz (maximal initial velocity from activation curve fit): 2.00 ± 0.07 ΔAbs/s∗10^−3/μg protein
  Vpeak (peak initial velocity of the biphasic curve fit): 1.56 ΔAbs/s∗10^−3/μg protein
[8]; [10]
  Ki: 2.33 ± 0.21 mM
[8]; read-out: Km (apparent)
  Km: 50 µM
